Six compounds from ChEMBL document CHEMBL1123735 (J Med Chem, 1987) can be followed below.

The species named for one test is Cavia porcellus. Briefly: Antimuscarinic activity was assayed for its ability to block the acetyl-choline induced contraction of the guinea pig ileum. Type of test: functional.
Test [1] is filed under the species Rattus norvegicus. Kind of test: Inhibition of carbachol-induced release of alpha-amylase from pancreatic acini from rat was determined. The note with it: read-out: I50. Type of test: functional. The method, boiled down: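 Dispersed acini from male Sprague–Dawley rat pancreas (collagenase 0.8 mg/mL, three incubations), in DMEM with 0.2% albumin, 0.01% trypsin inhibitor, 0.09% theophylline under O2; viability >99%. Incubated with graded antagonist plus 10⁻⁵ M carbachol; secreted α-amylase by Phadebas assay; I50 by curve fitting.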

In test [2] the target is Muscarinic acetylcholine receptor. Kind of test: Inhibit the binding of [N-mnethyl-3H]-scopolamine [3H]-NMS) to Muscarinic acetylcholine receptor of human IRM-30 neuroblastoma cells.
For test [3], the species on record is Rattus norvegicus. Kind of test: Compound was tested for decrease in rate of lever pressing by rat. Type of test: functional. In short, it runs like this: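 Male Sprague–Dawley rats (350 g) lever-pressing for food on a 10-response schedule; sessions 30 min or 50 food presentations. Drug given intraperitoneally 30 min before session; saline controls. Mean ± SEM of single or duplicate determinations in four to six rats; I50 in mol/kg for rate decrease.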

With `CCN(CC)CCOC(=O)C(c1ccccc1)c1ccccc1` [ADIPHENINE], the Kb in the test listed under Cavia porcellus is 92 nM; in the test listed under Cavia porcellus (read-out: pA2 (converted)), 79.4 nM. Also, the IC50 in the test listed under Rattus norvegicus [1] is 350 nM.

`CCN(CC)CCOC(=O)C(C)(c1ccccc1)c1ccccc1` [APROFENE]: the figures for the Kb in the test listed under Cavia porcellus and in the test filed under Cavia porcellus (read-out: pA2 (converted)) were 3.1 nM and 3.16 nM, respectively. Moreover, in test [2], the inhibition constant (Ki) (commonly a dissociation constant, usually derived from enzyme kinetics or from competition with a known ligand) was 23 nM. Besides, the IC50 in the test listed under Rattus norvegicus [1] came out at 11 nM.

`CN1[C@@H]2CC[C@H]1C[C@@H](OC(=O)C(CO)c1ccccc1)C2` (stereo partly drawn) [ATROPINE]: the Kb in the test listed under Cavia porcellus and in the test listed under Cavia porcellus (read-out: pA2 (converted)) was 2 nM in each case. In addition, the IC50 in the test filed under Rattus norvegicus [1] turned out to be 51 nM. The compound also returned an I50 in the test listed under Rattus norvegicus [3] of 2.3e-05 M/kg.

The compound `CN1CC2CC(OC(=O)C(C)(c3ccccc3)c3ccccc3)CC1C2` (stereo not drawn) [AZAPROPHEN] showed a Ki in test [2] of 0.27 nM. Moreover, the IC50 in the test filed under Rattus norvegicus [1] was determined as 0.068 nM. The compound further displayed an I50 in the test listed under Rattus norvegicus [3] of 1.9e-05 M/kg.

Take `CCN(CC)CCOC(=O)C(O)(c1ccccc1)c1ccccc1` [BENACTYZINE]: in the test listed under Rattus norvegicus [1], the IC50 was 30 nM.

As to `CN1CCN(CC(=O)N2c3ccccc3C(=O)Nc3cccnc32)CC1` [PIRENZEPINE], the Kb in the test filed under Cavia porcellus was 50000 nM; in the test listed under Cavia porcellus (read-out: pA2 (converted)) it was 50100 nM. Further, the IC50 in the test listed under Rattus norvegicus [1] is 2800 nM.
